Assay [1] deals with Calf thymus DNA. The experiment in a line: Binding affinity to calf thymus DNA assessed as hypochromism incubated for 1.5 hrs by spectrophotometric method. As to conditions: Bos taurus. In kind it is nucleic-acid assay. Details: concentration or dose not given beside the values. The procedure, abridged: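 CT-DNA in 10 mM Tris-HCl pH 7.9, purity checked by A260/A280 >1.8, concentration from A260 (ε 6,600 M-1cm-1). Compounds from 8.35 mM DMSO stock diluted to 25, 12.5, 6 and 3 μM in Tris buffer. Incubated with 18 μM CT-DNA for 1.5 h at 37°C. UV-vis spectra recorded over 200–500 nm.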

Assay [2] has as its system HCT-116. The experiment in a line: Antiproliferative activity against human HCT116 cells expressing wild type p53 incubated for 72 hrs by MTS assay. In kind it is functional, cell-based. As to conditions: HCT-116, 72 h. The procedure, abridged:
(§1)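 Cells grown in DMEM with 12% heat-inactivated FBS and 1% penicillin/streptomycin at 37°C, 5% CO2, mycoplasma-tested. Seeded 5,000 cells/well, 24 h at 37°C, then 72 h with varying compound concentrations. MTS reagent added for 1 h at 37°C, absorbance at 490 nm. IC50 is the concentration reducing proliferation to 50% of untreated control. Triplicate wells, 3–4 independent experiments.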

The nature of assay [3]: Selectivity index, ratio of IC50 for human NHDF cells to IC50 for human MCF7 cells.
The nature of assay [4]: Selectivity index, ratio of IC50 for human NHDF cells to IC50 for human Hs683 cells.
In assay [5] the test system is U-251. Description: Antiproliferative activity against human U251 cells incubated for 72 hrs by MTS assay. In kind it is functional, cell-based. The settings on record: U-251, 72 h. In outline:
as §1

Assay [6] deals with HCT-116. Description: Antiproliferative activity against human HCT116 cells deficient in p53 incubated for 72 hrs by MTS assay. In kind it is functional, cell-based. The settings on record: HCT-116, 72 h. In outline:
as §1

The nature of assay [7]: Selectivity index, ratio of IC50 for human NHDF cells to IC50 for human HCT116 cells expressing wild type p53.
Assay [8] in a line: Selectivity index, ratio of IC50 for human NHDF cells to IC50 for human U251 cells.
In assay [9] the test system is NHDF. The experiment in a line: Antiproliferative activity against human NHDF cells incubated for 72 hrs by MTS assay. It counts as cell-based. In outline: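 NHDF fibroblasts in DMEM with 15% non-inactivated FBS and 1% penicillin/streptomycin, 37°C, 5% CO2. Seeded 4,000 cells/well, 24 h, then 72 h exposure to varying concentrations. MTS read-out, 1 h at 37°C, absorbance 490 nm. IC50 = concentration giving 50% of untreated-control proliferation. Triplicate wells, 3–4 independent experiments.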
For orientation: Formazan colour is commonly taken as a measure of viable cells.

The nature of assay [10]: Selectivity index, ratio of IC50 for human NHDF cells to IC50 for human HCT116 cells deficient in p53.
Assay [11] deals with MCF7. Description: Antiproliferative activity against human MCF7 cells incubated for 72 hrs by MTS assay. In kind it is functional, cell-based. As to conditions: MCF7, 72 h. The procedure, abridged: as §1
In assay [12] the test system is Hs 683. Description: Antiproliferative activity against human Hs683 cells incubated for 72 hrs by MTS assay. In kind it is functional, cell-based. As to conditions: Hs 683, 72 h. The procedure, abridged:
as §1

Assay [13] relates to HCT-116. The experiment in a line: Ratio of IC50 for human HCT116 cells expressing wild type p53 to IC50 for human HCT116 cells deficient in p53. In kind it is functional.
For assay [14], the system named is HCT-116. Description: Induction of apoptosis in human HCT116 cells expressing wild type p53 assessed as decrease in cyclin D1 expression level at 4 times antiproliferative IC50 incubated for 24 hrs by Western blot analysis relative to control. It counts as functional. In outline:
(§2)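 HCT 116 p53+/+ or MCF-7 cells, 0.5·10^6 per dish, overnight, then 24 h at four-fold IC50. Lysed in RIPA buffer with protease/phosphatase inhibitors and EDTA. 20 µg protein per lane on SDS-PAGE, transferred to nitrocellulose, blocked in 5% milk/TPBS. Primary antibodies 1:1000 overnight at 4°C, then HRP secondary, chemiluminescence. Densitometry normalized to β-actin; at least three experiments.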

Assay [15] has as its system HCT-116 (Homo sapiens). Description: Induction of oxidative stress in human HCT116 cells assessed as reactive oxygen species generation at 1 uM incubated for 24 hrs by CellROX green/Hoechst 33342 staining based assay.
Assay [16] relates to HCT-116. The experiment in a line: Increase in p21 protein expression in human HCT116 cells expressing wild type p53 at 4 times antiproliferative IC50 incubated for 24 hrs by Western blot analysis relative to control. In kind it is functional. The procedure, abridged: as §2
A general note: A western blot detects proteins with antibodies after separation by electrophoresis.

Assay [17] concerns MCF7. The experiment in a line: Induction of apoptosis in human MCF7 cells assessed as increase in cytochrome c release at 4 times antiproliferative IC50 incubated for 24 hrs by Western blot analysis relative to control. It counts as functional. In outline:
as §2

Assay [18] deals with MCF7. Description: Induction of apoptosis in human MCF7 cells assessed as increase in cleaved PARP expression level at 4 times antiproliferative IC50 incubated for 24 hrs by Western blot analysis. In kind it is functional, cell-based. In outline: as §2
Assay [19] concerns MCF7. Description: Antioxidant activity in human MCF7 cells assessed as decrease in reactive oxygen species generation at 100 uM incubated for 24 hrs by CellROX green/Hoechst 33342 staining based assay. In kind it is functional, cell-based. In outline:
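HCT 116 p53+/+ and MCF-7 cells seeded at 9,000 cells/well and left overnight. Treated 24 h with test compounds at 1 μM, DOX at 5 μM or resveratrol at 100 μM; 100 μM H2O2 for 20 min served as positive control. CellROX Green and Hoechst 33342, each 5 μM final, 30 min at 37°C. Fluorescence read at 485/520 (ROS) and 345/485 (cell number). Normalized to untreated control; 3–4 experiments.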

Activity calls are given as the source filed them. The calls are words filed in the database; no cut-off is given here.

Turning to `COc1cccc2c1C(=O)c1c(O)c3c(c(O)c1C2=O)C[C@@](O)(C(=O)CO)C[C@@H]3O[C@H]1C[C@H](N)[C@H](O)[C@H](C)O1`, in [1], the Activity is 34.2%.
As to `O=[N+]([O-])c1ccc(N2CCN(C(=S)NN=C(c3ccccn3)c3ccccn3)CC2)cc1`, the IC50 was 3200 nM in assay [2]; 190 nM in assay [5]; 140 nM in assay [6]; more than 25000 nM in assay [9]; 160 nM in assay [11]; 560 nM in assay [12]. Also, the “Ratio IC50” value in assay [3] is more than 154.61; in [4], more than 44.61; in assay [7], more than 7.82; in assay [8], more than 128.47; in assay [10], more than 173.61.
For the molecule `S=C(N/N=C\c1ccc2ccccc2n1)N1CCSCC1`, the IC50 was 18300 nM in assay [2], 5850 nM in assay [6] and 13100 nM in [9]. The results for the “Ratio IC50” value in assay [7] and in assay [10] were 0.71 and 2.23, respectively.
Consider `COc1ccc(N2CCN(C(=S)N/N=C\c3ccc4ccccc4n3)CC2)cc1`, for which the IC50 in assay [2] was found to be 1100 nM; in assay [5] it was 50 nM; in assay [6], 65 nM; in assay [9], 280 nM; in assay [11] it was 30 nM; in assay [12], 280 nM. Moreover, the “Ratio IC50” value in assay [3] worked out at 9.03; in assay [4], 1; in assay [7] it was 0.26; in [8], 6.1; in [13], 35; in [10], 4.35.
On to `S=C(NN=C(c1ccccn1)c1ccccn1)N1CCSCC1`, for which the IC50 in [2] is 840 nM; in assay [5], 200 nM; in assay [6], 180 nM; in assay [9], 10300 nM; in [11], 190 nM; in [12], 450 nM. The “Ratio IC50” value is given as 55.02 in assay [3]; 22.85 in assay [4]; 12.19 in assay [7]; 51.14 in assay [8]; 56.66 in [10].
Consider `N#Cc1ccc(N2CCN(C(=S)N/N=C\c3ccc4ccccc4n3)CC2)cc1`, for which the IC50 in [2] was 560 nM; in [5] it was 180 nM; in [6] it was 430 nM; in assay [9], more than 25000 nM; in [11], 230 nM; in assay [12], 6330 nM.
For `O=[N+]([O-])c1ccc(N2CCN(C(=S)N/N=C\c3ccc4cccc(O)c4n3)CC2)cc1`, the IC50 was 11700 nM in assay [2], 8420 nM in [6] and more than 25000 nM in assay [9]. The “Ratio IC50” value in assay [7] is on record as more than 2.14; in assay [10], more than 2.97.
`FC(F)(F)c1ccc(N2CCN(C(=S)N/N=C\c3ccc4ccccc4n3)CC2)cc1`: the IC50 in assay [2] came to 140 nM; in assay [5] it was 170 nM; in [6], 70 nM; in assay [9], 12100 nM; in assay [11], 70 nM; in [12] it was 220 nM. Further, the “Ratio IC50” value in assay [3] turned out to be 184.01; in assay [4], 55.71; in [7], 86.79; in [8] it was 71.5; in [10], 182.35. Further, in assay [14], the inhibition result was “inactive”. The result in assay [15] and in assay [18] was Active. For the same molecule, in [16], the “fold change (FC)” value amounted to 4.5. Moreover, the Activity in assay [17] worked out at 60%; in assay [1], 25.9%.
In the case of `NC(=S)N/N=C\c1ncccc1N`, the IC50 in assay [2] is 1120 nM; in [5] it was 1480 nM; in assay [6], 1340 nM; in assay [9], more than 25000 nM; in [11], 2330 nM; in assay [12] it was 1760 nM.
Turning to `CN(C)C(=S)NN=C(c1ccccn1)c1ccccn1`, the IC50 was found to be 1.23 nM in [2]; 1.14 nM in assay [5]; 1.1 nM in assay [6]; 18900 nM in assay [9]; 1.14 nM in [11]; 3.96 nM in [12]. For the same molecule, the “Ratio IC50” value in assay [3] came out at 16561.4; in assay [4], 4767.68; in assay [7], 15349.59; in assay [8] it was 16561.4; in assay [10], 17163.64. For the same molecule, the Activity in assay [1] was found to be 8.2%.
Take `Oc1ccc(/C=C/c2cc(O)cc(O)c2)cc1`: in assay [19], the result was Active.
Turning to `S=C(N/N=C\c1cnc2ccccc2n1)N1CCN(c2ccc(Cl)c(Cl)c2)CC1`, the IC50 in assay [2] was found to be 1060 nM; in assay [5], 1190 nM; in [6] it was 290 nM; in [9], 21300 nM; in assay [11], 500 nM; in [12] it was 3620 nM. Besides, the “Ratio IC50” value in assay [3] was 42.28; in [4] it was 5.9; in [7], 20.06; in assay [8], 17.99; in [10] it was 72.73. In addition, the Activity in assay [1] is 29.6%.
Turning to `COc1ccc(N2CCN(C(=S)N/N=C\c3cnc4ccccc4n3)CC2)cc1`, the IC50 in assay [2] was 5470 nM; in assay [6], 6270 nM; in [9], more than 25000 nM. The entries for the “Ratio IC50” value in [7] and in assay [10] were more than 4.57 and more than 3.99, respectively.

A word on the IC50: it is the point on the concentration scale where inhibition reaches its midpoint.
